Source: PubChem BioAssay
Rows were chosen to be rich in hits. Some 12% of all compounds tested hit in one or more screens of this group.
Diaph act CS – compounds boosting diaphorase resazurin reduction – biochemical, uHTS, resorufin fluorescence, counter-screen for diaphorase-coupled primary assays, primary screen. Diaphorase/resazurin coupled assay, 16 min; active compounds read high; 1 = vehicle wells, 0 = NADH-free wells. actives 0.005% (n = 190,000). activation factor at 20 µM;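 active = diaphorase activity raised at least twofold by the compound at 20 µM; inactive = activation factor below 2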
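Measured by – red resorufin fluorescence at 544/590 nm excitation/emission · Test system – Clostridium kluyveri diaphorase, purified enzyme · Incubation – reaction time 16 min, room temperature · Buffer or medium – 50 mM HEPES pH 7.4 with 4.542 mM MgCl2, 0.005% Tween 20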
L major viab – Leishmania major promastigote growth inhibition, primary screen | inhibition, % at 10 µM | AID 1063, 2008 | actives 9% (n = 200,000) | Leishmania major promastigotes, resazurin fluorescence viability; in the data active = inhibition above about 50%;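 also: promastigotes grown with compound for 44 hours at 28 °C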
WT yeast gro inh – growth inhibition of WT strain, primary screen, mitochondrial fusion inhibitor project, WT and mutant strains, chemical genetic; actives 2.1% (n = 190,000); inhibition, % at 10 µM; mitochondrial fusion phenotypic screen; in the data active = inhibition above about 58%; tested in S. cerevisiae
KCC2 mod – KCC2 cotransporter modulators, thallium flux, primary screen, cell-based, HEK293 KCC2, FluoZin-2 fluorescence, MLSMR. actives 2.2% (n = 190,000). Solute carrier family 12 member 5 (Homo sapiens), Q9H2X9. B-score of Tl+ flux slope (higher = more flux/activation; lower = inhibition) at 10 µM. KCC2 cells, thallium flux FluoZin-2 fluorescence;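 active = thallium flux slope and its plate-corrected score both differing from the plate sample mean at a set confidence after two filtering rounds, in either direction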;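 also: slope of fluorescence scaled to starting intensity during 10 to 20 s after thallium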
Target sequence (Q9H2X9 whole entry, looked up): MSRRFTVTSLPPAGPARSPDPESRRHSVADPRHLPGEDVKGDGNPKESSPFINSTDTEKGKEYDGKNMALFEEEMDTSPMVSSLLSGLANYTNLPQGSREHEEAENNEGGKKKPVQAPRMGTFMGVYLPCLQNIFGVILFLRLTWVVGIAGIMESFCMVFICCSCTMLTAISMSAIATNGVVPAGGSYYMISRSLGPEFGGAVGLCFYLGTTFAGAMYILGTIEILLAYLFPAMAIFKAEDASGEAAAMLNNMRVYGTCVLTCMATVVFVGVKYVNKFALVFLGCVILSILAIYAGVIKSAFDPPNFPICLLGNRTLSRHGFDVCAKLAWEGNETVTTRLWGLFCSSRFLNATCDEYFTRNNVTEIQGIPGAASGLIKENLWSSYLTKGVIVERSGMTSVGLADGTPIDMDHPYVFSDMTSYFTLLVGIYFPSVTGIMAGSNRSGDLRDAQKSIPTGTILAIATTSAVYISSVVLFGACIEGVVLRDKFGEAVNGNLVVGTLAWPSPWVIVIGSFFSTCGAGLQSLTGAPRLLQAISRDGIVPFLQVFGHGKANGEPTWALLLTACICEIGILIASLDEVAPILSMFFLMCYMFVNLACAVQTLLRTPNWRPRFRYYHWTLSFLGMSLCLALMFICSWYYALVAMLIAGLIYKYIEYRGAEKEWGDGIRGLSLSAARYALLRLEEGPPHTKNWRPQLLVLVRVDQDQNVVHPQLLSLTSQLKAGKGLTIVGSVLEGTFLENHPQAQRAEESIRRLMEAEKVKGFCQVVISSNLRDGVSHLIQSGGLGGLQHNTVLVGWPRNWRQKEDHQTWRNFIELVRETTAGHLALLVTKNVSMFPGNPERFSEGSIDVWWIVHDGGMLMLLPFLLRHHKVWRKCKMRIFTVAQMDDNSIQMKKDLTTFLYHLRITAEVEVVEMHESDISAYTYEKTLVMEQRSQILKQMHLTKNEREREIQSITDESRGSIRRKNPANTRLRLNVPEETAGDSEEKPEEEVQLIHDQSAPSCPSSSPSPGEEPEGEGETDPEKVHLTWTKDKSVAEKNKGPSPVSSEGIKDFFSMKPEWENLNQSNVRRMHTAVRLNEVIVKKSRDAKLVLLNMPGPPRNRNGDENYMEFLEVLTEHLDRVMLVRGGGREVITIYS
ROMK primary – ROMK potassium channel modulators, primary screen, cell-based, thallium flux, MLSMR library | AID 1918, 2009 | actives 2% (n = 130,000) | B-score at 10 µM | ATP-sensitive inward rectifier potassium channel 1 (Homo sapiens), P48048 | Tet-inducible ROMK, thallium flux fluorescence; actives lie on both sides;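 active = signal ratio slope over the read window, or its plate-corrected B-score, at least 3 SD from the plate mean, either direction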;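 also: B-score of the F/F0 ratio slope over 7 to 12 s after thallium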
Diaphorase inh – diaphorase inhibitors and chemical oxidizers, primary screen, counter-screen for diaphorase-coupled primary assays, biochemical, uHTS, resorufin fluorescence. diaphorase resazurin-to-resorufin fluorescence, NADH, 16 min; bacterial (C. kluyveri) enzyme, not human. inhibition, % at 20 µM. actives 0.69% (n = 190,000);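 active = primary screen inhibition at 20 µM above a set limit, cut at about 50% in these data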
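material = Clostridium kluyveri diaphorase enzyme | amount = 0.14 U/mL diaphorase, enzyme working solution | schedule = incubation 16 min, room temperature | detection = fluorescence of resorufin formed from resazurin, Ex 544/Em 590 nm | benchmarks = positive control minus NADH, DMSO neutral control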
ROMK retest – ROMK channel modulator hit retest, confirmation, cell-based, thallium flux, duplicate, resupplied hits; shares compounds with ROMK primary; fluorescence ratio; active compounds read low; normalized thallium flux (F/F0 slope) at 10 µM; actives 54% (n = 3,000); AID 1917, 2009;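 active = Flux at 10 µM at least 3 SD below or above vehicle control mean in one or both replicates; inconclusive = no clear call, values can overlap the other calls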
Each line names hits and unclear results; the compound was inactive in the other large screens (follow-up assays come after a bar, where shown).

COc1ccc(-c2nn(-c3ccccc3)cc2/C=C(/C#N)C(N)=O)cc1[N+](=O)[O-]	none (no result: ROMK primary)
CCOC(=O)C1=C(Cc2ccc(C)cc2)C(=O)c2ccccc2C1=O	ROMK primary -5.08 | ROMK retest 0.0542
O=C1c2cccc3c(N4CCCCC4)ccc(c23)C(=O)N1c1ccc(O)cc1	ROMK primary -3.1 | ROMK retest 0.051
CC(NC(=O)/C(C#N)=C/c1cccs1)c1ccccc1 (stereo not given)	ROMK primary -4.6 | ROMK retest 0.054
O=C(NC1CCCCCC1)C1CCCN(S(=O)(=O)c2cccs2)C1 (stereo not given)	none (no result: ROMK primary) | ROMK retest inconclusive
O=C(c1coc(=O)c2ccccc12)N1CCN(Cc2ccccc2)CC1	none
CCOC(=O)CCCOC(=O)c1ccc(S(=O)(=O)N(C)C)cc1	none (no result: ROMK primary) | ROMK retest inactive
CC(C)(C)c1ccc(Cn2c(=N)n(CC(O)c3ccco3)c3ccccc32)cc1 (stereo not given)	L major viab 100, WT yeast gro inh 59, ROMK primary -2.7 (no result: KCC2 mod) | ROMK retest 0.051
COc1ccccc1CCC(=O)Nc1ccc(C)cc1Cl	none
CC/C(=N\NC(=O)c1ccc(N(C)C)cc1)c1ccccc1	none
CC1CCCCC1NC(=O)COC(=O)CNC(=O)c1cccc(F)c1 (stereo not given)	ROMK primary -2.1 | ROMK retest inactive
CC(C)c1ccc(/C=C(\c2nc3ccccc3[nH]2)S(=O)(=O)c2ccccc2)cc1	L major viab 100, ROMK primary -3.7 | ROMK retest 0.06
O=C(c1ccco1)N1CCN(C(=O)N2c3ccccc3Sc3ccccc32)CC1	ROMK primary -3.04 | ROMK retest inactive
CCOC(=O)c1ccc(NCc2ccncc2)cc1	none (no result: Diaph act CS, WT yeast gro inh, ROMK primary, Diaphorase inh)
CCN1C(=O)CCC(C(=O)O)C1c1ccc(OC)cc1 (stereo not given)	none (no result: Diaph act CS, L major viab, WT yeast gro inh, ROMK primary, Diaphorase inh)
CCCN1CN=C(Nc2nc3ccccc3o2)NC1	none (no result: Diaph act CS, L major viab, WT yeast gro inh, ROMK primary, Diaphorase inh)
O=C(NNC(=O)c1sccc1-n1cccc1)c1cccs1	none
COc1ccc(Cn2c(=O)[nH]c3cc(C(=O)N4CCN(Cc5ccccc5)CC4)ccc3c2=O)cc1	none (no result: ROMK primary) | ROMK retest inactive
Cc1nc2ccccc2c(=O)n1/N=C/c1ccc2ccccc2c1O	none (no result: Diaph act CS, L major viab, WT yeast gro inh, ROMK primary, Diaphorase inh) | ROMK retest inactive
N#C/C(=C\Nc1ccccc1SC(F)(F)F)c1nc(-c2ccc(Cl)cc2)cs1	none (no result: ROMK primary)
COc1cccc(/C=C(/C#N)c2ccc(Cl)cc2)c1OCc1cccc(C(=O)O)c1	ROMK primary 2.38 | ROMK retest inactive
CC(C)(C)C(=O)NC(=S)NNC(=O)c1ccncc1	none
Cc1ccc(S(=O)(=O)N(C)c2ccc(C(=O)N3CCN(Cc4ccc5c(c4)OCO5)CC3)cc2)cc1	L major viab 100, ROMK primary -5 (no result: KCC2 mod) | ROMK retest 0.063
Nc1c(C(=O)O)sc2nc3c(cc12)CCCC3	none (no result: Diaph act CS, L major viab, WT yeast gro inh, Diaphorase inh)
COc1ccc(C(=O)Nc2ccc3c(c2)nc(CCNC(C)=O)n3C)cc1	ROMK primary 3 (no result: KCC2 mod) | ROMK retest inactive
O=C(COc1ccccc1CNCc1ccccc1)Nc1ccccc1	ROMK primary -2.4 | ROMK retest 0.056
O=C(CSc1ncnc2c1cnn2CCO)Nc1cccc(C(F)(F)F)c1	none
Cc1cccc(C(=O)N2CCC(=O)N(C(COCc3ccc(Cl)cc3)Cc3ccccc3)CC2)c1 (stereo not given)	ROMK primary -3.5 | ROMK retest 0.048
